Laboratory results taken from ChEMBL document CHEMBL1687928, “Discovery, optimization, and pharmacological characterization of novel heteroaroylphenylureas antagonists of C-C chemokine ligand 2 function” (J Med Chem, 2011).
Calls of active or inactive are those of the source. No cut-off for these calls is given here.

Columns and labels:
[1] = target: C-C chemokine receptor type 2 (Homo sapiens) (UniProt P41597); experiment: Antagonist activity at CCR2 in human THP1 cells assessed as inhibition of CCL2-induced calcium flux; assay type: functional, cell-based; conditions: THP-1
Method in brief: (§1)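 THP-1 cells in serum-free RPMI 1640 were loaded with 3 μM Fluo-3AM plus 0.1% F127 for 30 min at 37 °C. After washing, cells were resuspended at 5 × 10^6 cells/mL and kept at room temperature. They were pretreated 30 min with compound or DMSO, then stimulated with 100 ng/mL hCCL2. Fluorescence was read by flow cytometry at baseline for 15 s, then from 20 to 120 s. Inhibition is given as % of DMSO control.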

[2] = test system: THP-1; experiment: Cytotoxicity against human THP1 cells; assay type: cell-based
[3] = target: C-C chemokine receptor type 2 (Homo sapiens) (UniProt P41597); experiment: Antagonist activity at CCR2 in human THP1 cells assessed as inhibition of CCL2-induced calcium flux at 50 uM; assay type: functional, cell-based; conditions: THP-1; method in brief: as §1
[4] = target: C-C chemokine receptor type 2 (Homo sapiens) (UniProt P41597); assay type: cell-based; conditions: HEK293
[5] = target: C-C chemokine receptor type 2 (Homo sapiens) (UniProt P41597); assay type: cell-based; conditions: THP-1

Sequence of C-C chemokine receptor type 2 (Homo sapiens) (P41597 whole entry, looked up): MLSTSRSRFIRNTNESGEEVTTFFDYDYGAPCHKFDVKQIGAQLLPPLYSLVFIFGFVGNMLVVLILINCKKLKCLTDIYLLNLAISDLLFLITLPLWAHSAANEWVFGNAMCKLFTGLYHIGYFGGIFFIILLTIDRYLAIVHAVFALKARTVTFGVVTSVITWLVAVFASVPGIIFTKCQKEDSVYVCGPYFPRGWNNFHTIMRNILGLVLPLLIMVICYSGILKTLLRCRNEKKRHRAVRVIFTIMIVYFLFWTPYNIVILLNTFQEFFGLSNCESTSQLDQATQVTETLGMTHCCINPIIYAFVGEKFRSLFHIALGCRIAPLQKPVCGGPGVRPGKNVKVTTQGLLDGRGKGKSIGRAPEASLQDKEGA

- Activity [1]: Dose-dependent effect
- Activity [3]: Active
- Activity [4]: inactive
- Activity [5]: inactive
SMILES: O=C(NC(=O)c1ccc2c(c1)OCO2)Nc1ccc(O)c(Cl)c1
- CC50 [2]: > 50 µM
